ChEMBL document CHEMBL1681707, “Thienopyrrole acetic acids as antagonists of the CRTH2 receptor” (Bioorg Med Chem Lett, 2011)

Experiments:
[1] = molecular target: T1, Prostaglandin D2 receptor 2 (Homo sapiens, UniProt Q9Y5Y4); assay: Displacement of [3H]PGD2 from human CRTH2 receptor expressed in HEK293 cell membranes
T1 sequence (Q9Y5Y4 whole entry): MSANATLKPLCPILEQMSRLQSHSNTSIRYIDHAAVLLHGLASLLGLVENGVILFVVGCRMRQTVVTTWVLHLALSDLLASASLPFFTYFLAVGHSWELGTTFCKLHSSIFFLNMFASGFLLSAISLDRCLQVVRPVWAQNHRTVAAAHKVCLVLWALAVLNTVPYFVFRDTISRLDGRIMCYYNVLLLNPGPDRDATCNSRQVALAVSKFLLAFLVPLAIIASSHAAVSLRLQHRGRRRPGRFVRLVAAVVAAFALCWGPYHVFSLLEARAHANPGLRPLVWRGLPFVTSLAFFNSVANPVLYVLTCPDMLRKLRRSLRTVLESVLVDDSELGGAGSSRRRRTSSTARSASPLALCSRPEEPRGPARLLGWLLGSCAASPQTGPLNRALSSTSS
Summary of the method: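 Radioligand binding on membranes from HEK293.F cells transiently transfected with human CRTH2 cDNA. Test compounds dissolved in DMSO, run at 1% (v/v) final DMSO. PGD2 used at 1 μM final concentration. Values are means of n = 2-4 experiments.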

[2] = Cmax in BALB/c mouse at 30 mg/kg, po administered through 0.2 % Tween 80/0.5 % HPMC formulation; assay type: ADME, organism-based; design: dose 30 mg/kg, route oral; settings: in vivo
Summary of the method: (§1)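 Oral dosing at 30 mpk in female BALB/c mice, given as a solution in 0.2% Tween 80/0.5% HPMC, as an early bioavailability assessment.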

[3] = Metabolic stability in human liver microsomes assessed as compound remaining after 30 mins; assay type: ADME, Microsome; settings: read-out: Stability
Summary of the method: (§2)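 Incubation with rat or human liver microsomes for 30 min. Percent of parent remaining at 30 min reported.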

[4] = molecular target: Voltage-gated inwardly rectifying potassium channel KCNH2 (Homo sapiens, UniProt Q12809); assay: Displacement of [3H]Dofetilide from human hERG potassium channel expressed in HEK293 cell membranes
Voltage-gated inwardly rectifying potassium channel KCNH2, sequence (Q12809 whole entry): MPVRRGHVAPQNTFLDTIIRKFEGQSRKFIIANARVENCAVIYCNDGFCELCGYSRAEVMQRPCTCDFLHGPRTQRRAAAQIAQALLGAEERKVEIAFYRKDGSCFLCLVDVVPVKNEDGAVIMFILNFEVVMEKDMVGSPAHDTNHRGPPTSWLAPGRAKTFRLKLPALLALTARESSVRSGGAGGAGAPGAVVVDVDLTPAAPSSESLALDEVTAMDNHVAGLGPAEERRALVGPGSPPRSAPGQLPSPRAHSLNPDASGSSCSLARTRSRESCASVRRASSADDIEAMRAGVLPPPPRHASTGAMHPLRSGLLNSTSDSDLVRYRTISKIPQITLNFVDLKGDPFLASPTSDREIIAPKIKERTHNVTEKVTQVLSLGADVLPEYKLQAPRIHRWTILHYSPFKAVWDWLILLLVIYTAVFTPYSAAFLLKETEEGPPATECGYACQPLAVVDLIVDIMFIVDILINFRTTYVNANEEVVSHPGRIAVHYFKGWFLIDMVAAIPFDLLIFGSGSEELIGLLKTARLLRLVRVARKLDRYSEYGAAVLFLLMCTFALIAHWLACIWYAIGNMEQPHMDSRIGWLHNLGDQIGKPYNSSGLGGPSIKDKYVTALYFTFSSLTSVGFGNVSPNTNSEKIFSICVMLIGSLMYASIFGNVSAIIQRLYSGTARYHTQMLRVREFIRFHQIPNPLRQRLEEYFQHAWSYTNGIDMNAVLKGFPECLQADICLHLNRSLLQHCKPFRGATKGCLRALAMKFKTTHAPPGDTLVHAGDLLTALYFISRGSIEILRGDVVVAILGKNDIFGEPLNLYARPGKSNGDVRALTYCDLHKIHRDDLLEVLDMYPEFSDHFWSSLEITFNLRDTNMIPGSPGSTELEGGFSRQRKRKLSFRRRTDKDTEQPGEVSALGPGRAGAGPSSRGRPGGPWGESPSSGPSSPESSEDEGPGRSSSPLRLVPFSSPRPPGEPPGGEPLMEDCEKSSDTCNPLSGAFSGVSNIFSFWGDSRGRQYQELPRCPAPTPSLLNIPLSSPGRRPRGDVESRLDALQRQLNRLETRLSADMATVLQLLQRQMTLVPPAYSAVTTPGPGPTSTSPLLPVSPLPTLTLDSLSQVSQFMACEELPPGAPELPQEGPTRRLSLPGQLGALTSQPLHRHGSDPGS

[5] = AUC in BALB/c mouse at 30 mg/kg, po administered through 0.2 % Tween 80/0.5 % HPMC formulation; assay type: ADME, organism-based; design: dose 30 mg/kg, route oral; settings: plasma; summary of the method: as §1
[6] = molecular target: T2, Prostaglandin D2 receptor (Homo sapiens, UniProt Q13258); assay: Displacement of [3H]PGD2 from human DP1 receptor expressed in HEK293 cell membranes
T2 sequence (Q13258 whole entry): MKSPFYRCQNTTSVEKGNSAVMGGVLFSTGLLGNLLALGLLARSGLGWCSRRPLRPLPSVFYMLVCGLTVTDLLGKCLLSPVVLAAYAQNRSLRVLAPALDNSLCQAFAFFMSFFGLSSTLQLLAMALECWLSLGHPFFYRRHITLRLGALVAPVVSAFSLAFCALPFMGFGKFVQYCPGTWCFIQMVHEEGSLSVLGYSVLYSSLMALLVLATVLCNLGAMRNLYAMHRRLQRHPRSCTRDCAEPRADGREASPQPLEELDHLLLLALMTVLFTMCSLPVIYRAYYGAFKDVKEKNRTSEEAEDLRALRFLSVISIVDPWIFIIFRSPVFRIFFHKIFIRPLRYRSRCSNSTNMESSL
Summary of the method: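 Radioligand binding on membranes from HEK293 cells expressing human DP-1. Test compounds dissolved in DMSO, run at 1% (v/v) final DMSO. PGD2 used at 1 μM final concentration.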

[7] = Metabolic stability in rat liver microsomes assessed as compound remaining after 30 mins; assay type: ADME, Microsome; settings: read-out: Stability; summary of the method: as §2
[8] = molecular target: T1, Prostaglandin D2 receptor 2; assay: Antagonist activity at human CRTH2 receptor expressed in CHO/Ga16 cells co-expressing Galpha16 protein assessed as calcium flux by FLIPR assay; assay type: functional, cell-based
Summary of the method: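 CHO cells co-expressing Gα16 and stably transfected with human CRTH2; antagonism read as calcium flux; IC50 determined.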

SMILES: Cc1c(CC(=O)O)c2ccsc2n1S(=O)(=O)c1ccccc1
- IC50 [1]: 2750 nM

SMILES: Cc1c(CC(=O)O)c2ccsc2n1S(=O)(=O)c1ccc(F)cc1
- IC50 [1]: 1630 nM

SMILES: Cc1c(CC(=O)O)c2ccsc2n1S(=O)(=O)c1ccc(C(F)(F)F)cc1
- IC50 [1]: 1130 nM

SMILES: Cc1c(CC(=O)O)c2ccsc2n1S(=O)(=O)c1ccc(C#N)cc1
- IC50 [1]: 3000 nM

SMILES: Cc1c(CC(=O)O)c2ccsc2n1S(=O)(=O)c1ccc(S(C)(=O)=O)cc1
- Cmax [2]: 7800 ng/mL
- remaining at 0.5 h [3]: 100%
- IC50 [1]: 90 nM
- IC50 [4]: > 100000 nM
- AUC [5]: 16400 ng·h/mL
- IC50 [6]: > 50000 nM
- remaining at 0.5 h [7]: 100%

SMILES: Cc1c(CC(=O)O)c2ccsc2n1S(=O)(=O)c1ccc(S(=O)(=O)N2CCOCC2)cc1
- IC50 [1]: 230 nM

SMILES: Cc1c(CC(=O)O)c2ccsc2n1S(=O)(=O)c1ccc(S(=O)(=O)N2CCCC2)cc1
- IC50 [1]: 390 nM

SMILES: Cc1c(CC(=O)O)c2ccsc2n1Cc1ccc(S(=O)(=O)N(C)C)cc1
- IC50 [1]: 190 nM

SMILES: Cc1c(CC(=O)O)c2ccsc2n1Cc1ccc(S(=O)(=O)N2CCOCC2)cc1
- IC50 [1]: 70 nM

SMILES: Cc1c(CC(=O)O)c2ccsc2n1Cc1ccc(S(=O)(=O)N(C)C2CCCCC2)cc1
- remaining at 0.5 h [3]: 62%
- IC50 [1]: 20 nM
- IC50 [4]: 31000 nM
- IC50 [6]: > 50000 nM
- remaining at 0.5 h [7]: 57%

SMILES: Cc1c(CC(=O)O)c2ccsc2n1Cc1ccc(S(C)(=O)=O)cc1
- remaining at 0.5 h [3]: 91%
- IC50 [1]: 50 nM
- IC50 [4]: 31000 nM
- IC50 [6]: > 50000 nM
- IC50 [8]: 130 nM
- remaining at 0.5 h [7]: 90%

SMILES: Cc1c(CC(=O)O)c2ccsc2n1Cc1ccc(S(C)(=O)=O)cc1Cl
- remaining at 0.5 h [3]: 97%
- IC50 [1]: 10 nM
- IC50 [4]: 45000 nM
- IC50 [6]: > 50000 nM
- remaining at 0.5 h [7]: 99%

SMILES: Cc1csc2c1c(CC(=O)O)c(C)n2S(=O)(=O)c1ccc(S(C)(=O)=O)cc1
- IC50 [1]: 1300 nM

SMILES: Cc1csc2c1c(CC(=O)O)c(C)n2Cc1ccc(S(C)(=O)=O)cc1
- IC50 [1]: 1500 nM

SMILES: Cc1cc2c(CC(=O)O)c(C)n(Cc3ccc(S(C)(=O)=O)cc3)c2s1
- IC50 [1]: 1800 nM

SMILES: Cc1cc2c(CC(=O)O)c(C)n(Cc3ccc(S(C)(=O)=O)cc3Cl)c2s1
- IC50 [1]: 330 nM

SMILES: CS(=O)(=O)c1ccc(S(=O)(=O)n2cc(CC(=O)O)c3ccsc32)cc1
- IC50 [1]: 4000 nM

SMILES: CS(=O)(=O)c1ccc(S(=O)(=O)n2cc(CC(=O)O)c3sccc32)cc1
- IC50 [1]: 5000 nM
